Here are results for one compound from ChEMBL document CHEMBL5046307 (ACS Med Chem Lett, 2022).

Data set [1] concerns the target T1, Nuclear receptor subfamily 1 group I member 2 (Homo sapiens, UniProt O75469).
T1 sequence (O75469 whole entry): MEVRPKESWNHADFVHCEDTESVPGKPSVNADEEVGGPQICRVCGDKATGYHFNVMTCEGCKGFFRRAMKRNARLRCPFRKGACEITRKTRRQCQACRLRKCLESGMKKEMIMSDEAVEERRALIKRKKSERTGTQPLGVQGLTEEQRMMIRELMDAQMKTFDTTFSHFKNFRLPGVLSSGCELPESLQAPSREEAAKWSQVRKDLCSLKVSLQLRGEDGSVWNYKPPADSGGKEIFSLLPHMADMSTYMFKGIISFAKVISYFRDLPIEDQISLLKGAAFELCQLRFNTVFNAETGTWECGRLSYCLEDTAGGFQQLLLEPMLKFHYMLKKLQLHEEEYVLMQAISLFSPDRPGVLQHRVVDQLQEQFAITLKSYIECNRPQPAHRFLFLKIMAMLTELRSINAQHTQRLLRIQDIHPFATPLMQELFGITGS
Nature of the data set: Transactivation of PXR (unknown origin) expressed in human DPX2 cells co-expressing luciferase gene under control of CYP3A4 promoter assessed as increase in luciferase activity incubated for 24 hrs by luminescence based analysis. To be noted: dpx2, 24 h.

A short description of data set [2]: Plasma protein binding in mouse assessed as fraction unbound incubated for 6 to 8 hrs by LC-MS/MS analysis. It counts as ADME, cell-free. Conditions: time 6-8 hrs.
Another data set addresses Cytochrome P450 2D6 (Homo sapiens, UniProt P10635). Nature of the data set: Inhibition of CYP2D6 in human liver microsomes using dextromethorphan as substrate by LC-MS/MS analysis. On the technique in general: Liver microsomes are vesicles of endoplasmic reticulum, rich in cytochrome P450 enzymes.
A further data set addresses T2, Cytochrome P450 1A2 (Homo sapiens, UniProt P05177).
T2 sequence (P05177 whole entry): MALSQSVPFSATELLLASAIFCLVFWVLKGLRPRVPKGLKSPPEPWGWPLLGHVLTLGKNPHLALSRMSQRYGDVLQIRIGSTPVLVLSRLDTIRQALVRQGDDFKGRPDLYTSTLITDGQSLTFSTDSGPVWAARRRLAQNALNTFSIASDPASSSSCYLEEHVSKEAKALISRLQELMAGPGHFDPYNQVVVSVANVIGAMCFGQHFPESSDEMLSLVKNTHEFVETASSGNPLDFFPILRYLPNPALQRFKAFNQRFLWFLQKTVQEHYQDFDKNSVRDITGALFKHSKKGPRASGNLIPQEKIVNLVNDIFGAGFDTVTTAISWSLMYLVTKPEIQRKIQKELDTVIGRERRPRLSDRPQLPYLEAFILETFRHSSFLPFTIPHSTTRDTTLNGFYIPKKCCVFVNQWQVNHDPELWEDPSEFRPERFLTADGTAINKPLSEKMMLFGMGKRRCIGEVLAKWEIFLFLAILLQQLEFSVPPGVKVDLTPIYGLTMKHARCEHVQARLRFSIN
The data set can be described thus: Inhibition of CYP1A2 in human liver microsomes using phenacetin as substrate by LC-MS/MS analysis.

The nature of data set [3]: Oral bioavailability in Wistar rat plasma at 0.8 mg/kg by LC-MS/MS analysis. It counts as ADME, organism-based.
Data set [4] is described as follows: Half life in Wistar rat plasma at 0.4 mg/kg, iv by LC-MS/MS analysis. It counts as ADME, organism-based.
Data set [5] is described as follows: Apparent permeability across apical to basolateral side in human Caco2 cells assessed as drug recovery at 2 uM and measured for 2 hrs by LC-MS/MS analysis. To be noted: Caco-2. In general terms: Passage across Caco-2 layers is used to estimate intestinal permeability.
In the next data set the target is Cytochrome P450 2C9 (Homo sapiens, UniProt P11712). The data set can be described thus: Inhibition of CYP2C9 in human liver microsomes using diclofenac as substrate by LC-MS/MS analysis.
Sequence of Cytochrome P450 2C9 (P11712 whole entry): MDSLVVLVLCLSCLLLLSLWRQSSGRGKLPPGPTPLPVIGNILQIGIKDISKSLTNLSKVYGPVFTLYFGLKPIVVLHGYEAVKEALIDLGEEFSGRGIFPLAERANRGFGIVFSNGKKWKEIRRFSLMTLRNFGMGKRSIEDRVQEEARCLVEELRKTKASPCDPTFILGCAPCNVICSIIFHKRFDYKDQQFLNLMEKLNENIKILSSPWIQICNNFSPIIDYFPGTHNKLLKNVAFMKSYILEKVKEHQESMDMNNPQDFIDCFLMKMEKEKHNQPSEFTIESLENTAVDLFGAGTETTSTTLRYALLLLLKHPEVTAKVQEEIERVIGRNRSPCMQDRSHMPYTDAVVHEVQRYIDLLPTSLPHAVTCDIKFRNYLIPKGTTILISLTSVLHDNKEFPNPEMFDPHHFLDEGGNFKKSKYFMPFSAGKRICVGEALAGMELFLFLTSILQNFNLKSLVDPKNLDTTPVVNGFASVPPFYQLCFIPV
Data set [6] is described as follows: Inhibition of mouse electron transport chain complex 1 assessed as reduction in cellular ATP measured after 24 hrs by celltiter-glo assay.
A short description of data set [7]: Clearance in male Wistar rat blood at 0.4 mg/kg, iv by LC-MS/MS analysis.
Data set [8] in a line: Inhibition of dog electron transport chain complex 1 assessed as reduction in cellular ATP measured after 24 hrs by celltiter-glo assay. To be noted: Canis lupus familiaris.
Data set [9] can be described thus: Inhibition of human electron transport chain complex 1 in human NCI-H1299 cells assessed as reduction in cellular ATP level measured after 24 hrs by CellTiter-Glo assay. It counts as cell-based. Conditions: Homo sapiens, NCI-H1299, 24 h. An outline of the steps: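 ATP-dependent luciferase luminescence read in H1299 cells, first without (M1) and then after adding the complex II substrate succinate (M2), to separate complex I block from downstream respiratory-chain inhibition or uncoupling.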

In a further data set the target is Cytochrome P450 3A4 (Homo sapiens, UniProt P08684). Nature of the data set: Inhibition of CYP3A4 in human liver microsomes using midazolam as substrate by LC-MS/MS analysis.
Sequence of Cytochrome P450 3A4 (P08684 whole entry): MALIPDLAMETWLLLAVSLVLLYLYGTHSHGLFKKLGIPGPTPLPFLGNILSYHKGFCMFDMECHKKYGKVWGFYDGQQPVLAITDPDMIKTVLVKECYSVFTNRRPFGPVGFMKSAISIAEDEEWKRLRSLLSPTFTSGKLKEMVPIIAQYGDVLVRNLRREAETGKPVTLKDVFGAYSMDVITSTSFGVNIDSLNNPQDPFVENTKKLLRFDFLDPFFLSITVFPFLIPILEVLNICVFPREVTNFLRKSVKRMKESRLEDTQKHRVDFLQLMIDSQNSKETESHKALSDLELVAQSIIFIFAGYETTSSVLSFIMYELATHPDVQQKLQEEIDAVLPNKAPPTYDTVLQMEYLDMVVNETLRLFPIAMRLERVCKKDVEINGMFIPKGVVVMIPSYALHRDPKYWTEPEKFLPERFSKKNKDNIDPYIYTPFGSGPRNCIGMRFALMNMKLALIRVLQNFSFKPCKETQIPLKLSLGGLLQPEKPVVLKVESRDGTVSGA
A further data set addresses T3, Cytochrome P450 2C8 (Homo sapiens, UniProt P10632).
T3 sequence (P10632 whole entry): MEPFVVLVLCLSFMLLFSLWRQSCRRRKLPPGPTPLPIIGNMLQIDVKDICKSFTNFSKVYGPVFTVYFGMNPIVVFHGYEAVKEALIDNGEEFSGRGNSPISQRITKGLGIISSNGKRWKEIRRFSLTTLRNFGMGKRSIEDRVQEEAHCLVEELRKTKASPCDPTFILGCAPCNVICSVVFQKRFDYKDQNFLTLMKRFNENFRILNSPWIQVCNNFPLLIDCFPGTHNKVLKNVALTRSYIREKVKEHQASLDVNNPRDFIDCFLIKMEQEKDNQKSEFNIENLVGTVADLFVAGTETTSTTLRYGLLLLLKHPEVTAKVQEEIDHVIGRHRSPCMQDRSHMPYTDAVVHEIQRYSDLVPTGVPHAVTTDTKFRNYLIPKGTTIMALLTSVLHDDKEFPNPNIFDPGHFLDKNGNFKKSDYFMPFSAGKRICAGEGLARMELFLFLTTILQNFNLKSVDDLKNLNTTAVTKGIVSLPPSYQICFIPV
Nature of the data set: Inhibition of CYP2C8 in human liver microsomes using amodiaquine as substrate by LC-MS/MS analysis.

The nature of data set [10]: Volume of distribution at steady state in Wistar rat plasma at 0.4 mg/kg, iv by LC-MS/MS analysis. The format is ADME, organism-based. Conditions: read-out: Vdss.
A short description of data set [11]: AUC in Wistar rat plasma at 0.8 mg/kg, po by LC-MS/MS analysis. It counts as ADME, organism-based. On the set-up: dose 0.8 mg/kg. To be noted: in vivo.
A short description of data set [12]: Lipophilicity, logD of compound. Conditions: octanol/water.
Data set [13] deals with Voltage-gated inwardly rectifying potassium channel KCNH2 (Homo sapiens, UniProt Q12809). The data set can be described thus: Inhibition of human ERG by patch-clamp assay. (The patch-clamp technique gives a direct electrical read-out from membranes.)
Sequence of Voltage-gated inwardly rectifying potassium channel KCNH2 (Q12809 whole entry): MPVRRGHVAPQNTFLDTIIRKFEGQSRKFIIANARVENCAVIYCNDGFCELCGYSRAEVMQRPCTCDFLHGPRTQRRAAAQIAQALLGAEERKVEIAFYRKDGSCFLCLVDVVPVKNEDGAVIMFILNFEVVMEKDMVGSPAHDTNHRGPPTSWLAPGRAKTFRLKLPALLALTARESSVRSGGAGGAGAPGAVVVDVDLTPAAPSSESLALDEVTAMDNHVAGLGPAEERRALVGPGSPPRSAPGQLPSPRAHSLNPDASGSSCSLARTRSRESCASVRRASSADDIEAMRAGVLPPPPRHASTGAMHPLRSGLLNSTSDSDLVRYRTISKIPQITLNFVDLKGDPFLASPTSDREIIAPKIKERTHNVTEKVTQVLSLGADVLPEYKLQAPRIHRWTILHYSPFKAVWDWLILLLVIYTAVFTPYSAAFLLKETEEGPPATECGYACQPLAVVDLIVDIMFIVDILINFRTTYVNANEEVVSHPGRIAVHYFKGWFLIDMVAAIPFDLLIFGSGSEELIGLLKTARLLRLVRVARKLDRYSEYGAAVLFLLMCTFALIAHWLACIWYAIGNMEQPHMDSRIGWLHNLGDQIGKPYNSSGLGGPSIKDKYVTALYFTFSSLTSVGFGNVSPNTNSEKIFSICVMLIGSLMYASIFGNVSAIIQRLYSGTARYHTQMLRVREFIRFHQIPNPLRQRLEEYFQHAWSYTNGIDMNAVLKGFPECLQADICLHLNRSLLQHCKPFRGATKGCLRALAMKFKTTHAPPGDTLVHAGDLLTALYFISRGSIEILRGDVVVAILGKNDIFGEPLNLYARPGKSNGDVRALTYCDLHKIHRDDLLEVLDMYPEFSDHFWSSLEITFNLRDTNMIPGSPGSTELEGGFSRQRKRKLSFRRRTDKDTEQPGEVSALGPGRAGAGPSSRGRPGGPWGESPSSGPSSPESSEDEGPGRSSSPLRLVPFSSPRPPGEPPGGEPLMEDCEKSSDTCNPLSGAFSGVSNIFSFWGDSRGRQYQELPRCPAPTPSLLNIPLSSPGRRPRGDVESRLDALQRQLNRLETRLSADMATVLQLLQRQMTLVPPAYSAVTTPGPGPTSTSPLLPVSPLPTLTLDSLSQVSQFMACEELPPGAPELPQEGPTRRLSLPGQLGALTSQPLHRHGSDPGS
Data set [14] is described as follows: Inhibition of rat electron transport chain complex 1 assessed as reduction in cellular ATP measured after 24 hrs by celltiter-glo assay.
The nature of data set [15]: Metabolic stability in rat hepatocyte assessed as maximum bioavailability measured up to 90 mins by LC-MS/MS analysis. Conditions: rat hepatocytes, read-out: Fmax. The format is ADME.
Data set [16] in a line: Efflux ratio of apparent permeability across basolateral to apical side over apical to basolateral side in human Caco2 cells at 2 uM incubated for 2 hrs by LC-MS/MS analysis. Conditions: Caco-2.
The nature of data set [17]: Solubility of the compound at pH 6.5. Conditions: buffer.

The structures appear in SMILES notation. ≈ marks a conversion by molar mass, not a printed value.

Sequence of Cytochrome P450 2D6 (P10635 whole entry): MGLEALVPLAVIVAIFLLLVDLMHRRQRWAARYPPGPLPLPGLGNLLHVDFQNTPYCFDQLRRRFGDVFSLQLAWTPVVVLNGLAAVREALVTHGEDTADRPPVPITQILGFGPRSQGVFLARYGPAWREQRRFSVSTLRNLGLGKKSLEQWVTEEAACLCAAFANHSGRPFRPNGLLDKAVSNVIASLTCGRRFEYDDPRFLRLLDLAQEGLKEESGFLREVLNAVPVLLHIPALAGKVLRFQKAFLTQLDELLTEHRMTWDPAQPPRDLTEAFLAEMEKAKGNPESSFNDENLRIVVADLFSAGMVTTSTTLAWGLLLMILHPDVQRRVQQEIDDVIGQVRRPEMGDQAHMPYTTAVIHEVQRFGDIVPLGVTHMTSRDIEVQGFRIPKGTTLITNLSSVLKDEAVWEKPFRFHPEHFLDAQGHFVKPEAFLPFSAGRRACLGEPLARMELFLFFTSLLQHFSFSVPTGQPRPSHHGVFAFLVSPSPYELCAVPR

As a reminder, the IC50 is the concentration that inhibits the measured activity by half. Usually bioavailability stands for dose-corrected exposure relative to a reference, in per cent. By half-life is commonly meant the time needed for the level to fall by half in the phase considered. Low values mean rapid decline, high ones slow decline. One may read the Papp A→B as how fast a substance crosses the layer from the apical side. For orientation: clearance means the volume of plasma or blood freed of the substance per unit of time. Low values mean a low capacity for elimination, high ones a high capacity for elimination. As a reminder, the logD is lipophilicity at a set pH, counting ionised and neutral species. Higher therefore signals a more lipophilic compound. The efflux ratio is a quotient of directional permeabilities that is used to spot active efflux. A word on the solubility: it is the concentration that dissolves in the medium under given conditions. For the compound `c1ccc2oc(-c3csc(C4CCN(Cc5nc6ncccc6[nH]5)CC4)n3)cc2c1`, the MEC in [1] is over 50 µM. Moreover, the Fu in data set [2] stood at 0.43%. For the same compound, the IC50 was over 20 µM against Cytochrome P450 2D6; over 20 µM against Cytochrome P450 1A2; 15 µM at Cytochrome P450 2C9; 0.038 µM in [6]; 0.047 µM in data set [8]; 0.079 µM in [9]. In addition, the IC50 is over 20 µM at Cytochrome P450 3A4, 7.8 µM against Cytochrome P450 2C8, 3 µM in [13] and 0.027 µM in data set [14]. The same compound yielded a bioavailability in data set [3] of 76%. In data set [4], this compound had a half-life of 6.2 h. Moreover, in data set [5], the Papp A→B at 2 h, 2 µM was found to be 9.2 ×10⁻⁶ cm/s. Besides, the clearance in data set [7] is 6.67 mL/min/kg. For the same compound, in [10], the Vd turned out to be 2.2 L/kg. Also, in [11], the AUC stood at 3.1 kg·h/L. For the same compound, in data set [12], the logD was 2.8. In [15], the Fh at 1.5 h turned out to be 81%. For the same compound, the efflux ratio at 2 h, 2 µM in data set [16] is 0.44. In data set [17], the concentration in solution (solubility) was 1.6 µg/mL (≈ 3.85 µM).
